Laboratory results reported in ChEMBL document CHEMBL1146618, “Discovery of 2-amino-heteroaryl-benzothiazole-6-anilides as potent p56(lck) inhibitors” (Bioorg Med Chem Lett, 2003).

Experiments:
[1] = target: Tyrosine-protein kinase Fyn (Homo sapiens, UniProt P06241); experiment: Inhibition of Fyn protein kinase
How it was run: (§1)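 Continuous coupled assay (pyruvate kinase/lactate dehydrogenase with PEP and NADH), run under the same conditions as the GST-Lck assay. Inhibitor was added in DMSO and the reaction started with ATP. Fluorescence was followed and rates were fitted by nonlinear least squares to derive Ki.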

[2] = target: T1, Tyrosine-protein kinase Lck (Homo sapiens, UniProt P06239); experiment: Inhibition of p56 Lck tyrosine kinase
T1 sequence (P06239 whole entry): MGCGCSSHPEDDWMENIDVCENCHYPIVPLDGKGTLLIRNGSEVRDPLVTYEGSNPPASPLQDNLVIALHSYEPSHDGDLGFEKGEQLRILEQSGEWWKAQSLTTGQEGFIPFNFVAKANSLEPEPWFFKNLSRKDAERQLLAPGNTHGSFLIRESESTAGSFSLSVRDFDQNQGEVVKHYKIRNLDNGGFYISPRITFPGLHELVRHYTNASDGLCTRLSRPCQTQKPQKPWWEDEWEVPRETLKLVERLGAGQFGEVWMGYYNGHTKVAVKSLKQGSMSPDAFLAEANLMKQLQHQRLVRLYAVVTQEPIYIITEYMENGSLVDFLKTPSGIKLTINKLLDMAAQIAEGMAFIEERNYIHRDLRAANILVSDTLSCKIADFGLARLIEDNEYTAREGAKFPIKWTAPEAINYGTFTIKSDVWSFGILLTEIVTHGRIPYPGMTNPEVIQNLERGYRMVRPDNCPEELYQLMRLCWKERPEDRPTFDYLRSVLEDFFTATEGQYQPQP

[3] = Inhibition of anti-CD3, anti-CD28 induced PBL T-cell proliferation; type: functional; conditions: Homo sapiens
[4] = target: Proto-oncogene tyrosine-protein kinase Src (Homo sapiens, UniProt P12931); experiment: Inhibition of Src protein tyrosine kinase; how it was run: as §1
Sequence of Proto-oncogene tyrosine-protein kinase Src (P12931 2-536 limits assumed): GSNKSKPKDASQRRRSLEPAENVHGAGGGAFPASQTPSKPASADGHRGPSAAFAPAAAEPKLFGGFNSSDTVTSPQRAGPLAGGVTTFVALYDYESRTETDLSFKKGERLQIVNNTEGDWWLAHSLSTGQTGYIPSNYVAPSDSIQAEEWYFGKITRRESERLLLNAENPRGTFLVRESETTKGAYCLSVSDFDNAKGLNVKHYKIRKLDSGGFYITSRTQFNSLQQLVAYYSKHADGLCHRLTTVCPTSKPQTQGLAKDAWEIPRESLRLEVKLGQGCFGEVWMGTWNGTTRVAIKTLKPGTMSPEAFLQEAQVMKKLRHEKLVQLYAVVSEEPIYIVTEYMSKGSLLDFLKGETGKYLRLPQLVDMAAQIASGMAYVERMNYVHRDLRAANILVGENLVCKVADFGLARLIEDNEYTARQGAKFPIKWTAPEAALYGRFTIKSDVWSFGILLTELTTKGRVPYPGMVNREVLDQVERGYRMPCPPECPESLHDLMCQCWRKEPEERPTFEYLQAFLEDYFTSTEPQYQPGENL

[5] = target: T1, Tyrosine-protein kinase Lck; experiment: Inhibition of human p56 Lck tyrosine kinase

Sequence of Tyrosine-protein kinase Fyn (P06241 whole entry): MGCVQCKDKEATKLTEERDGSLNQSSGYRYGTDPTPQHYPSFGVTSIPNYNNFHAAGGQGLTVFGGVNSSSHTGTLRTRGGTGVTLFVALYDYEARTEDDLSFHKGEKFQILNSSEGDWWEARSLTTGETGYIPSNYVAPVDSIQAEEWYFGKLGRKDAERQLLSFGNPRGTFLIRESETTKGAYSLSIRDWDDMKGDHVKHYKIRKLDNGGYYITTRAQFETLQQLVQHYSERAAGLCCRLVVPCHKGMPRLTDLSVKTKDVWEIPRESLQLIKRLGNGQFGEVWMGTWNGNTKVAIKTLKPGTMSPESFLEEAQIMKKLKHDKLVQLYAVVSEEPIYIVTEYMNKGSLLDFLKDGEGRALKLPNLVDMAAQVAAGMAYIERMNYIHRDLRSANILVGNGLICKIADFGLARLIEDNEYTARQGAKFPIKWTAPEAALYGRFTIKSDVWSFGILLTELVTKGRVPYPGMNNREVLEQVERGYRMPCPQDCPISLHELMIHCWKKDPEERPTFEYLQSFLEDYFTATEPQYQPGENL

| Structure (SMILES) | IC50 [5] [nM] | also measured |
| --- | --- | --- |
| Cc1cc(Nc2nc3ccc(C(=O)Nc4c(C)cccc4Cl)cc3s2)nc(NCCO)n1 | 2 | Ki [1]: 4 nM; IC50 [2]: 1.1 nM; IC50 [3]: 329 nM; Ki [4]: 10 nM |
| Cc1cnc(Nc2nc3ccc(C(=O)Nc4c(C)cc(C)cc4C)cc3s2)c(C)c1 | 17 |  |
| Cc1cccc(Cl)c1NC(=O)c1ccc2nc(Nc3cccc(N)n3)sc2c1 | 2 |  |
| CCc1cc(Nc2nc3ccc(C(=O)Nc4c(C)cc(C)cc4C)cc3s2)ncn1 | 77 |  |
| Cc1cc(C)c(NC(=O)c2ccc3nc(Nc4ccncc4)sc3c2)c(C)c1 | > 3100 |  |
| Cc1ccc(Nc2nc3ccc(C(=O)Nc4c(C)cccc4Cl)cc3s2)nc1 | 35 |  |
| Cc1cccc(Cl)c1NC(=O)c1ccc2nc(Nc3cnccn3)sc2c1 | 15 |  |
| CC(=O)NCCNc1cc(Nc2nc3ccc(C(=O)Nc4c(C)cccc4Cl)cc3s2)ncn1 | 6 |  |
| Cc1cc(C)c(NC(=O)c2ccc3nc(Nc4nccs4)sc3c2)c(C)c1 | > 3100 |  |
| Cc1cccc(Cl)c1NC(=O)c1ccc2nc(NN3C=CC=CN3)sc2c1 | 41 |  |
| Cc1cccc(Cl)c1NC(=O)c1ccc2nc(Nc3cccc(NCC(C)(C)N)n3)sc2c1 | 6 |  |
| CNc1cc(Nc2nc3ccc(C(=O)Nc4c(C)cccc4Cl)cc3s2)ncn1 | 2 | Ki [1]: 8.8 nM; Ki [2]: 6.6 nM; IC50 [3]: 690 nM; Ki [4]: 17 nM |
| Cc1ccnc(Nc2nc3ccc(C(=O)Nc4c(C)cccc4Cl)cc3s2)c1 | 20 |  |
| CNN1CCN(Cc2ccnc(Nc3nc4ccc(C(=O)Nc5c(C)cccc5Cl)cc4s3)c2)CC1 | 1 |  |
| Cc1cccc(Nc2nc3ccc(C(=O)Nc4c(C)cccc4Cl)cc3s2)n1 | 9 |  |
| Cc1cc(C)c(NC(=O)c2ccc3nc(Nc4cnc[nH]4)sc3c2)c(C)c1 | > 3100 |  |
| Cc1cccc(Cl)c1NC(=O)c1ccc2nc(Nc3cc(N)ncn3)sc2c1 | 8 |  |
| Cc1cc(C)c(NC(=O)c2ccc3nc(Nc4nc[nH]n4)sc3c2)c(C)c1 | > 3100 |  |
| Cc1cccc(Cl)c1NC(=O)c1ccc2nc(Nc3ccnc(NCCO)n3)sc2c1 | 3 |  |
| COc1cc(Nc2nc3ccc(C(=O)Nc4c(C)cccc4Cl)cc3s2)ncn1 | 13 |  |
| CNc1nccc(Nc2nc3ccc(C(=O)Nc4c(C)cccc4Cl)cc3s2)n1 | 20 |  |

| Structure (SMILES) | IC50 [5] [nM] | also measured |
| --- | --- | --- |
| Cc1cc(C)c(NC(=O)c2ccc3nc(Nc4ccccn4)sc3c2)c(C)c1 | 138 |  |
| Cc1cccc(Cl)c1NC(=O)c1ccc2nc(Nc3cc(N)ccn3)sc2c1 | 403 |  |
| Cc1cc(Nc2nc3ccc(C(=O)Nc4c(C)cccc4Cl)cc3s2)nc(C)n1 | 20 |  |
| CNCc1cc(Nc2nc3ccc(C(=O)Nc4c(C)cccc4Cl)cc3s2)nc(C)n1 | 7 |  |
| Cc1cccc(Cl)c1NC(=O)c1ccc2nc(NC(=O)NC(C)(C)C)sc2c1 |  | Ki [1]: 100 nM; Ki [2]: 5.5 nM; IC50 [3]: 1100 nM; Ki [4]: 333 nM |
| Cc1cccc(Cl)c1NC(=O)c1ccc2nc(Nc3ccnc(Cl)n3)sc2c1 | 31 |  |
| Cc1cc(C)c(NC(=O)c2ccc3nc(Nc4ccncn4)sc3c2)c(C)c1 | 403 |  |
| Cc1cc(C)nc(Nc2nc3ccc(C(=O)Nc4c(C)cccc4Cl)cc3s2)c1 | 8 |  |
| Cc1cccc(Cl)c1NC(=O)c1ccc2nc(Nc3ccccc3)sc2c1 | 327 |  |
| CCc1cc(Nc2nc3ccc(C(=O)Nc4c(C)cccc4Cl)cc3s2)ncn1 | 5 |  |
| Cc1cc(C)c(NC(=O)c2ccc3nc(Nc4nccnn4)sc3c2)c(C)c1 | 1890 |  |
| Cc1cc(C)c(NC(=O)c2ccc3nc(Nc4cccnc4)sc3c2)c(C)c1 | > 3100 |  |
| Cc1cccc(Cl)c1NC(=O)c1ccc2nc(Nc3cccc(CN4CCOCC4)n3)sc2c1 | 13 |  |
| Cc1ccc(Nc2nc3ccc(C(=O)Nc4c(C)cc(C)cc4C)cc3s2)nc1 | 72 |  |
| Cc1cc(C)c(NC(=O)c2ccc3nc(Nc4ncccn4)sc3c2)c(C)c1 | > 3100 |  |
| Cc1cccc(Cl)c1NC(=O)c1ccc2nc(Nc3cc(CN(C)C)ccn3)sc2c1 | 9 |  |
| Cc1cccc(Cl)c1NC(=O)c1ccc2nc(Nc3ccccn3)sc2c1 | 84 |  |
| Cc1ccnc(Nc2nc3ccc(C(=O)Nc4c(C)cc(C)cc4C)cc3s2)c1 | 32 |  |
| Cc1cc(C)c(NC(=O)c2ccc3nc(NCC4CC4)sc3c2)c(C)c1 | > 3100 |  |
| Cc1cccc(Cl)c1NC(=O)c1ccc2nc(Nc3ncc[nH]3)sc2c1 | > 3100 |  |
| Cc1cc(C)c(NC(=O)c2ccc3nc(Nc4cc(C)nc(C)n4)sc3c2)c(C)c1 | 53 |  |

| Structure (SMILES) | IC50 [5] [nM] | also measured |
| --- | --- | --- |
| Cc1cccc(Cl)c1NC(=O)c1ccc2nc(Nc3cccc(CN(C)C)n3)sc2c1 | 10 |  |
| Cc1cc(C)c(NC(=O)c2ccc3nc(Nc4cnccn4)sc3c2)c(C)c1 | 235 |  |
| CC(=O)NCCNc1cccc(Nc2nc3ccc(C(=O)Nc4c(C)cccc4Cl)cc3s2)n1 | 2 |  |
| Cc1cc(C)c(NC(=O)c2ccc3nc(Nc4cccc(C)n4)sc3c2)c(C)c1 | 180 |  |
| Cc1cccc(Cl)c1NC(=O)c1ccc2nc(Nc3cc(NCCO)ncn3)sc2c1 | 8 |  |
| Cc1cc(Nc2nc3ccc(C(=O)Nc4c(C)cccc4Cl)cc3s2)nc(NCC2CCCO2)n1 (stereo not given) | 1 | Ki [1]: 1.1 nM; Ki [2]: 0.54 nM; IC50 [3]: 262 nM; Ki [4]: 3.2 nM |
| CCc1ccnc(Nc2nc3ccc(C(=O)Nc4c(C)cccc4Cl)cc3s2)c1 | 5 |  |
| Cc1cccc(Cl)c1NC(=O)c1ccc2nc(Nc3ccncn3)sc2c1 | 27 |  |
| Cc1cccc(Cl)c1NC(=O)c1ccc2nc(Nc3cc(CN4CCOCC4)ccn3)sc2c1 | 1 |  |
| Cc1cccc(Cl)c1NC(=O)c1ccc2nc(Nc3cccc(NCCO)n3)sc2c1 | 0.5 | Ki [1]: 2.4 nM; Ki [2]: 0.9 nM; IC50 [3]: 475 nM; Ki [4]: 13 nM |
| Cc1cc(C)c(NC(=O)c2ccc3nc(Nc4ncc[nH]4)sc3c2)c(C)c1 | > 3100 |  |
| Cc1cc(C)c(NC(=O)c2ccc3nc(Nc4ncccc4C)sc3c2)c(C)c1 | > 3100 |  |
| Cc1cc(Nc2nc3ccc(C(=O)Nc4c(C)cccc4Cl)cc3s2)nc(CN2CCOCC2)n1 | 10 |  |
| Cc1cccc(Cl)c1NC(=O)c1ccc2nc(Nc3cc(Cl)ncn3)sc2c1 | 20 |  |
| Cc1nc(CN2CCOCC2)cc(Nc2nc3ccc(C(=O)Nc4c(C)cccc4Cl)cc3s2)n1 | 6 |  |
| Cc1cc(Nc2nc3ccc(C(=O)Nc4c(C)cccc4Cl)cc3s2)nc(NCC(C)(C)O)n1 | 6 |  |
| Cc1cc(Nc2nc3ccc(C(=O)Nc4c(C)cccc4Cl)cc3s2)ncn1 | 21 |  |
| Cc1cc(C)c(NC(=O)c2ccc3nc(Nc4ccccc4)sc3c2)c(C)c1 | 1740 |  |
| Cc1cccc(Cl)c1NC(=O)c1ccc2nc(Nc3ccn[nH]3)sc2c1 | 1590 |  |
